Bioassay records: PubChem BioAssay, The Scripps Research Institute Molecular Screening Center
ABHD5-PLIN5 inh = ABHD5-PLIN5 interaction inhibitors, primary screen, cell lysate, split luciferase complementation, luminescence; Split G. princeps luciferase complementation, 4 h; AID 602281, 2012; Perilipin-5 (Homo sapiens) + 1-acylglycerol-3-phosphate O-acyltransferase ABHD5 (Homo …; hit rate 0.78% among 360,000; inhibition, % at 4 µM;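 active = inhibition above the mean inhibition across every tested compound plus 3 SD, cut at about 22% in these data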;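 note: 0% = DMSO only wells and the 100% control is not disclosed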
Target sequence (Q00G26 whole entry, looked up): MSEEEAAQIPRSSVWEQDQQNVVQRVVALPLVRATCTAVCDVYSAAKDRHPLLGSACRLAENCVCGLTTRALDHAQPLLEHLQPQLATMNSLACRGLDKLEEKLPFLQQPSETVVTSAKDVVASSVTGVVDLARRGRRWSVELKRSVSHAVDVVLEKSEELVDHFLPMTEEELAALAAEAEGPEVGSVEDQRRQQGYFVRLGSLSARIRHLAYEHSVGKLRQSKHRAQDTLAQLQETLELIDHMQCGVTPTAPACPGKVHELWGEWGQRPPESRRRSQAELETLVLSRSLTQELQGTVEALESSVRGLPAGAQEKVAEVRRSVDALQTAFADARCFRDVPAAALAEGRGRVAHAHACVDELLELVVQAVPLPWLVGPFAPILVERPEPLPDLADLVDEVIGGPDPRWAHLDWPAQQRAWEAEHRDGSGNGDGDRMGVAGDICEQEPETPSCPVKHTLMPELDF
Target sequence (Q8WTS1 whole entry, looked up): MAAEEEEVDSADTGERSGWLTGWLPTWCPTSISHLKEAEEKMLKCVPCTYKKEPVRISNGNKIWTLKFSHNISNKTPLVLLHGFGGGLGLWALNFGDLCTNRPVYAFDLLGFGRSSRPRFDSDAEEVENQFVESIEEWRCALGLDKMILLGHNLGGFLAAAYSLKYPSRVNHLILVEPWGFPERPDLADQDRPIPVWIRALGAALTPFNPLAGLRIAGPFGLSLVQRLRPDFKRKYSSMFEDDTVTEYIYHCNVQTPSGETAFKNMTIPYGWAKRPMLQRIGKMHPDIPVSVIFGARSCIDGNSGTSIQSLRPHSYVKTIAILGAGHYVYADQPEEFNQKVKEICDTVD
PRMT1 FP inh = PRMT1 methyltransferase inhibitors, primary screen, biochemical, fluorescence polarization | Protein arginine N-methyltransferase 1 (Homo sapiens), Q99873 | recombinant PRMT1, activity-based probe fluorescence polarization | inhibition, % at 2.79 µM | hit rate 1.3% among 370,000 | AID 652257, 2013;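 active = inhibition above about 21% made by adding two undisclosed values, limit read from the data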
LEDGF integ inh = blockers of LEDGF/p75-dependent integrase strand transfer – biochemical, TR-FRET, high throughput, primary screen; HIV-1 integrase (with human LEDGF/p75); TR-FRET IN-LEDGF/p75 DNA integration, Eu/Cy5; inhibition, % at 3.7 µM; hit rate 0.64% among 370,000; AID 743269, 2014;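 active = inhibition above the screen-wide mean plus 3 SD, cut at about 13% in these data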;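 note: signal is the Cy5 over europium emission ratio at 671 and 618 nm; 0% = plate median of compound wells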
UHRF1 binding = UHRF1 methylated DNA binding inhibitors, primary screen, counter-screen for MBD2 inhibitor project, biochemical, TR-FRET, human UHRF1, single concentration. AID 687016, 2013. hit rate 0.75% among 370,000. UHRF1 binding to methylated oligo. inhibition, % at 4.4 µM. E3 ubiquitin-protein ligase UHRF1 (Homo sapiens), Q96T88; in the data active = inhibition above about 21%;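 note: UHRF1 SRA domain binding a hemimethylated CpG hairpin DNA probe; 0% = median of test compound wells and 100% = reference inhibitor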
RBBP9 inh = human RBBP9 inhibitors, primary screen, biochemical, fluorescence polarization, FP-Rh probe, HTS. Serine hydrolase RBBP9 (Homo sapiens), O75884. recombinant RBBP9. inhibition, % at 7.94 µM. hit rate 0.2% among 220,000. AID 1515, 2009;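 active = inhibition above the campaign mean of all tested compounds plus 3 SD, cut at about 14% in these data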;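 note: plate controls were DMSO wells with RBBP9 for no effect and wells lacking RBBP9 protein for full effect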
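Test system – recombinant human RBBP9 · Input – RBBP9 2.5 µM in dispensing solution, pre-mixing · Medium – Tris buffer pH 8.0, NaCl, Pluronic · Schedule – preincubation 30 min plus labeling 45 min at 25 °C · Measured by – fluorescence polarization · Measure – % inhibition · Controls – DMSO and no-protein wells · Replicates – one well per compound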
MBD2 inh = inhibitors of MBD2 binding to methylated DNA, primary screen, biochemical, TR-FRET, DNA-binding domain, human | hit rate 0.31% among 370,000 | AID 686964, 2013 | MBD2 binding to methylated oligonucleotide | Methyl-CpG-binding domain protein 2 (Homo sapiens), Q9UBB5 | inhibition, % at 4.4 µM; in the data active = inhibition above about 13%
Active calls of the source: *. An excerpt weighted towards active compounds, which were near 3.1% of everything screened.

CC(=O)Nc1ccc(SC[C@H](Cc2ccccc2)N2CC[C@@H](O)CCC2=O)cc1 was read as ABHD5-PLIN5 inh -4, PRMT1 FP inh 7, LEDGF integ inh 0, UHRF1 binding 0 and MBD2 inh 1.
For O=C(CCl)Nc1c2c(nn1-c1ccccc1)CSC2 the results were ABHD5-PLIN5 inh 8, PRMT1 FP inh 18, LEDGF integ inh 8, UHRF1 binding 2 and MBD2 inh 3.
For Cc1ccc(NC(=O)[C@@H]2CC(=O)O[C@@H]2c2ccccc2)c(C)c1 the results were PRMT1 FP inh 7, LEDGF integ inh -2, UHRF1 binding 0 and MBD2 inh 1.
Screening CN(C)CCNc1ncnc2oc(-c3ccccc3)c(-c3ccccc3)c12 returned ABHD5-PLIN5 inh 15, PRMT1 FP inh -1, LEDGF integ inh -1, UHRF1 binding -2 and MBD2 inh 5.
O=C(NC1CCCCC1)C(c1ccc(Cl)cc1)N(C(=O)c1cnccn1)c1ccc2c(c1)OCO2 (configuration not stated) was read as ABHD5-PLIN5 inh -1, PRMT1 FP inh -1, LEDGF integ inh -1, UHRF1 binding 22*, RBBP9 inh -10 and MBD2 inh 11.
Screening Cc1ccc(-c2cc(C#N)c3n(c2=O)CCC3)cc1 returned PRMT1 FP inh -2, LEDGF integ inh -3, UHRF1 binding 4 and MBD2 inh -1.
Cc1ccc(Nc2nc(C)c3c(n2)CC(C)CC3=O)c(C)c1 (configuration not stated) was read as ABHD5-PLIN5 inh -4, PRMT1 FP inh 1, LEDGF integ inh -1, UHRF1 binding 28*, RBBP9 inh 0 and MBD2 inh -6.
`Oc1c(N=Nc2nn[nH]n2)ccc2ccccc12` gave ABHD5-PLIN5 inh -46, PRMT1 FP inh 35*, LEDGF integ inh 14*, UHRF1 binding 1 and MBD2 inh -12.
For CCC(C)(C)n1nnnc1C(c1ccccc1)N1CCc2ccccc2C1 (configuration not stated) the results were ABHD5-PLIN5 inh -2, PRMT1 FP inh -3, LEDGF integ inh 2, UHRF1 binding -2, RBBP9 inh -4 and MBD2 inh 1.
For N#Cc1c(-c2ccco2)ccn(Cc2ccc(F)cc2)c1=O the results were ABHD5-PLIN5 inh 2, PRMT1 FP inh -1, LEDGF integ inh 5, UHRF1 binding 0, RBBP9 inh -3 and MBD2 inh -3.
For CC(C)C[C@@H](CN)NC(=O)c1nc[nH]c1C(=O)N[C@@H](Cc1ccccc1)C(=O)CNC[C@H](C)NC(=O)c1nc[nH]c1C(=O)N[C@@H](CC(C)C)C(=O)O the results were ABHD5-PLIN5 inh 3, PRMT1 FP inh 7, LEDGF integ inh -2, UHRF1 binding 21* and MBD2 inh 9.
`COc1ccc(NCc2nnc(SCC(=O)Nc3ccccc3OC)o2)cc1` gave ABHD5-PLIN5 inh -10, PRMT1 FP inh 22*, LEDGF integ inh 1, UHRF1 binding -6, RBBP9 inh 1 and MBD2 inh -6.
Screening COc1ccc(-c2nc3c(c(SCC(=O)Nc4cccc(O)c4)n2)Cc2c(CO)cnc(C)c2O3)cc1 returned ABHD5-PLIN5 inh 33*, PRMT1 FP inh 4, LEDGF integ inh 14*, UHRF1 binding -1 and MBD2 inh 1.
`Fc1ccccc1Nc1n[nH]c(=S)s1` gave ABHD5-PLIN5 inh -13, PRMT1 FP inh 8, LEDGF integ inh -1, UHRF1 binding -3, RBBP9 inh 3 and MBD2 inh 1.
COc1ccc(-c2nc(=S)c3c(n2Cc2cccnc2)CC(C)(C)OC3)cc1 was read as ABHD5-PLIN5 inh -3, PRMT1 FP inh 4, LEDGF integ inh 0, UHRF1 binding 24*, RBBP9 inh -5 and MBD2 inh 10.
`CC(C)Cc1nnc(NC(=O)CCc2c[nH]c3ccccc23)s1` gave ABHD5-PLIN5 inh -5, PRMT1 FP inh 6, LEDGF integ inh -2, UHRF1 binding 25*, RBBP9 inh -11 and MBD2 inh 11.
Cc1sc2nc(COC(=O)c3c(F)cccc3F)[nH]c(=O)c2c1C was read as ABHD5-PLIN5 inh 1, PRMT1 FP inh -6, LEDGF integ inh -1, UHRF1 binding 38*, RBBP9 inh -8 and MBD2 inh 4.
`O=C1c2[nH]nc(-c3ccccc3)c2C(c2cccc(C(F)(F)F)c2)N1c1ccccc1` (configuration not stated) gave PRMT1 FP inh 4, LEDGF integ inh -4, UHRF1 binding -1 and MBD2 inh 4.
CC(C)OCCCNC(=O)C(=O)NCCCOC(C)C was read as ABHD5-PLIN5 inh 10, PRMT1 FP inh 7, LEDGF integ inh -1, UHRF1 binding 8, RBBP9 inh 0 and MBD2 inh 10.
For C#CCOCCOCCOCCNc1nc(N2CCN(C(=O)[C@H](CCC(=O)O)n3cc([C@@H](N)CCCCN)nn3)CC2)nc(N2CCN(C(=O)[C@H](CCCCN)n3cc([C@@H](N)CC(N)=O)nn3)CC2)n1 the results were ABHD5-PLIN5 inh 7, PRMT1 FP inh 0, LEDGF integ inh 1, UHRF1 binding 48* and MBD2 inh -2.
`Cc1nc(Oc2ccccc2)c2ccccc2n1` gave ABHD5-PLIN5 inh -2, PRMT1 FP inh -1, LEDGF integ inh -5, UHRF1 binding 5, RBBP9 inh -2 and MBD2 inh 5.
Screening CCOc1ccc(CCN2C(=S)N([C@@H](Cc3ccc(O)cc3)CN3CCC[C@@H]3CN3C(=S)NC[C@@H]3CC(C)C)C[C@@H]2Cc2ccc(O)cc2)cc1 returned ABHD5-PLIN5 inh 34*, PRMT1 FP inh -4, LEDGF integ inh -2, UHRF1 binding -1 and MBD2 inh -4.
Screening O=C(NC1CCN(Cc2ccccc2)CC1)c1cncc(Br)c1 returned ABHD5-PLIN5 inh 1, PRMT1 FP inh 3, LEDGF integ inh -5, UHRF1 binding 21*, RBBP9 inh -2 and MBD2 inh 9.
Screening COC(=O)[C@]12C[C@H](CC(=O)NCCCCc3ccccc3)C(=O)N(Cc3ccc(Cl)cc3Cl)C1=C[C@H](COCc1ccccc1)O[C@@H]2C returned PRMT1 FP inh 4, LEDGF integ inh -1, UHRF1 binding 1 and MBD2 inh -2.
O=C(CSc1nnc(-c2ccccn2)n1-c1ccc(Cl)cc1)Nc1ccc(S(=O)(=O)Nc2nccs2)cc1 was read as PRMT1 FP inh 0, LEDGF integ inh 1, UHRF1 binding 3 and MBD2 inh 0.
Cc1nn(C(C)c2nc(-c3ccccc3)no2)c(C)c1[N+](=O)[O-] (configuration not stated) was read as ABHD5-PLIN5 inh 3, PRMT1 FP inh 0, LEDGF integ inh -3, UHRF1 binding 33*, RBBP9 inh -4 and MBD2 inh -1.
